According to PubChem BioAssay:
Calls of active or inactive are those of the source.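 How the source made its calls, unless noted: active means viability at or under a set limit in both replicates, limit being median viability minus 3 SD (cut at about 48% in these data, passing the limit was not always enough); inconclusive means at or under the limit in just one replicate; inactive means at or above the limit in both replicates.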

Key:
[1] = reducers of endogenous Her2 protein level, primary screen, SKBR3 breast tumor cells, AlphaScreen, ATP viability (AID 461;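 active means Her2 level under about 52% in both replicate screens, with viability over 70% of control, limit read from the data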;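 on Her2 level: lower value means less Her2 protein in the cells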;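 on viability: percent of carrier control wells set as 100% viability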); details: 18-24 h, measured here: SKBR3 viability, ATP luminescence, at 10 µM
[2] = target: Receptor tyrosine-protein kinase erbB-2 (Homo sapiens) (UniProt P04626); assay: as above; details: 18-24 h, at 10 µM, stronger effect = lower value
Chain of Receptor tyrosine-protein kinase erbB-2 (Homo sapiens) (P04626 whole entry, looked up): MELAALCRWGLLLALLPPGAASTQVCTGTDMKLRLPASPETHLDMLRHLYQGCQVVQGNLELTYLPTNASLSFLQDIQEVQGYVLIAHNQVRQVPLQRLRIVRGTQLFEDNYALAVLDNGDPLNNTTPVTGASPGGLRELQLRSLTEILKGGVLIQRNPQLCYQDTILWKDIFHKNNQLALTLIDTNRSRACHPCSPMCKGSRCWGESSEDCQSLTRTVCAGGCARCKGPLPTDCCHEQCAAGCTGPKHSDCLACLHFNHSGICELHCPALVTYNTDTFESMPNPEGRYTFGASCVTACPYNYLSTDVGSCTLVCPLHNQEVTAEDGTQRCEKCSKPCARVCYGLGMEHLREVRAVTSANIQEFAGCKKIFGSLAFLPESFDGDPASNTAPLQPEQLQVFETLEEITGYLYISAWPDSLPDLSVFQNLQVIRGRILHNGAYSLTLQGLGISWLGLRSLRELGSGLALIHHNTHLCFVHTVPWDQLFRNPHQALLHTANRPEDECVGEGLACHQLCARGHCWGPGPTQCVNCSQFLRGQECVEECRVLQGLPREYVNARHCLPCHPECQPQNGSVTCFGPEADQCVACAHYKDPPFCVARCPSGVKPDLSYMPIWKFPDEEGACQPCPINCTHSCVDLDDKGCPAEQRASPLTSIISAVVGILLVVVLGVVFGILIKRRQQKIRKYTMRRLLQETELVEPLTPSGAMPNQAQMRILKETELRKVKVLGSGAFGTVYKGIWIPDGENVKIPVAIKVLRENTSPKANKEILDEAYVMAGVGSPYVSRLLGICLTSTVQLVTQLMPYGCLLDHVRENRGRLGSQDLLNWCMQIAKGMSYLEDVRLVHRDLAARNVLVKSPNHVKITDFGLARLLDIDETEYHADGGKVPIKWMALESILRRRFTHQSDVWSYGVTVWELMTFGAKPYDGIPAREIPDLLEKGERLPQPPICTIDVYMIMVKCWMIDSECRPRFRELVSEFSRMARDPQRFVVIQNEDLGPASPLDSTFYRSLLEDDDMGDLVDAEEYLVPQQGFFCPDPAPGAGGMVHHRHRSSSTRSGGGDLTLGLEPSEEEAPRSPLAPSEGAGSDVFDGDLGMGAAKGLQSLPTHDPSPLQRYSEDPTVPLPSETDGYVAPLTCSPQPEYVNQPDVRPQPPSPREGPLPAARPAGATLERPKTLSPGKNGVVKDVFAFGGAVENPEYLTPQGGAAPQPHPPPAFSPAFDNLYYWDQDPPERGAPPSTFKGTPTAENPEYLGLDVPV

[3] = SK-BR-3 cell growth inhibitors, pilot screen, 24 h, human (AID 572;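 active means viability at or below 10% of carrier control in both of two separate runs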;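 further: compound exposure lasted between 18 and 24 h rather than exactly 24 h; 100% = carrier-treated control wells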); details: SK-BR-3 viability, CellTiter-Glo luminescence, at 10 µM, stronger effect = lower value
[4] = HUVEC growth inhibition – cell-based, human, primary screen (AID 575;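 active means viability at or below 30% in both replicate assays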;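 further: 100% = median of untreated cell wells with 0.1% DMSO on each plate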); details: HUVEC proliferation, CellTiter-Glo luminescence, 72 h; at 10 µM; stronger effect = lower value
Summary of the method: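 System – primary HUVEC, no more than 12 passages · Medium – Low-serum (2% FBS) EBM, supplemented · Times – 72 h exposure, 37 °C, 5% CO2, 30 min RT equilibration · Measured by – luminescent ATP assay · Read-out – % viability relative to median vehicle-well signal on each plate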

[5] = growth inhibitors of H69AR lung tumor, primary screen, human, duplicate replicates (AID 580); details: H69AR lung tumor cells viability, ATP luminescence, 72 h; at 10 µM; stronger effect = lower value;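 further: 100% = mean luminescence of untreated wells and 0% = no signal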
[6] = reversal of MRP1-mediated doxorubicin resistance, pilot screen, H69AR cells, doxorubicin co-treatment (AID 601;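 active means viability loss from added drug above about 55%, and viability with drug at most 40%, in both replicates, limit read from the data, passing the limit was not always enough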); details: CellTiter-Glo, 72 h, at 10 µM; for differential viability (reversal): stronger effect = higher value
[7] = 384-well plate pilot, post-Golgi transport modulator project, inhibition of yeast transport mutant growth (AID 636; in the data active means inhibition above about 31%); details: absorbance 615 nm, about 18 h, stronger effect = higher value
[8] = growth suppression of yeast trafficking mutant, preliminary HTS, modulators of trafficking downstream of Golgi apparatus project, 1536-format plate, OD 615 nm (AID 637; in the data active means inhibition above about 30%); details: yeast transport mutant growth, absorbance 615 nm, 18 h; stronger effect = higher value
[9] = H69AR cells + 2 uM doxorubicin, measured here: viability with 2 uM doxorubicin, stronger effect = lower value
[10] = H69AR cells, compound alone cytotoxicity

SMILES | viability [1] [%] | Her2 level [2] | viability [3] | viability [4] | viability [5] | differential viability (reversal) ([6]; H69AR cells + 2 uM doxorubicin) | viability [6, 9] [%] | viability [6, 10] [%] | inhibition [7] | inhibition [8]
Cc1cccc(N2CCN(Cc3c(C)n(C)n(-c4ccccc4)c3=O)CC2)c1C | 83.5 | 88.5% (inactive) | 83.5% (inactive) | 78.1% (inactive) | 83.9% (inactive) | 0.085% (inactive) | 83.8 | 83.9 | -2.47% (inactive) | -1.31% (inactive)
CCn1c(=O)cc(SCC(=O)N2CCN(C3CCCCC3)CC2)c2ccccc21 | 88.5 | 77% (inactive) | 88.5% (inactive) | 79.2% (inactive) | 83.5% (inactive) | 7.01% (inactive) | 76.5 | 83.5 | -0.92% (inactive) | 0.18% (inactive)
C=C(C)CSc1nnc(-c2cccc(S(=O)(=O)N(C)C)c2)n1-c1cc(OC)ccc1OC | 75 | 93.5% (inactive) | 75% (inactive) | 95.4% (inactive) | 95.9% (inactive) | 4.91% (inactive) | 90.9 | 95.9 | -3.55% (inactive) | -2.55% (inactive)
O=C(O)CCc1ccc(-c2cccs2)o1 | 94 | 86% (inactive) | 94% (inactive) | 95.9% (inactive) | 95.9% (inactive) | 4.25% (inactive) | 91.6 | 95.9 | -0.26% (inactive) | -5.67% (inactive)
COc1ccc2nc(NC(=O)CSc3nnc(-c4ccoc4C)n3C)sc2c1 | 112 | 106% (inactive) | 112% (inactive) | 80.2% (inactive) | 84.8% (inactive) | 9.45% (inactive) | 75.4 | 84.8 | -6.13% (inactive) | -3.87% (inactive)
Cc1ccc(C)c(N(CC(=O)NCc2ccco2)C(=O)CCC(=O)Nc2ccccn2)c1 | 93 | 92% (inactive) | 93% (inactive) | 81.8% (inactive) | 68.6% (inactive) | -5.34% (inactive) | 74 | 68.6 | -3.25% (inactive) | -1.43% (inactive)
Cc1c(CCC#N)c(N2CCN(C3CCCCC3)CC2)n2c(nc3ccccc32)c1C#N | 88 | 83.5% (inactive) | 88% (inactive) | 74.7% (inactive) | 32.5% (active) | 10.4% (inactive) | 22.1 | 32.5 | -5.48% (inactive) | -0.16% (inactive)
COCCN(CC(=O)NC1CCCCC1)C(=O)CSc1nc2ccccc2o1 | 98 | 96% (inactive) | 98% (inactive) | 90.8% (inactive) | 97.6% (inactive) | 4.13% (inactive) | 93.5 | 97.6 | -0.39% (inactive) | -5.24% (inactive)
COc1ccc(CC(=O)NC2CCN(CC(=O)Nc3ccc4c(c3)OCCO4)CC2)cc1OC | 97.5 | 132% (inactive) | 97.5% (inactive) | 88.2% (inactive) | 106% (inactive) | 17% (inactive) | 89.1 | 106 | -2.37% (inactive) | -5.33% (inactive)
O=C(Nc1ccc(OC(=O)c2ccco2)cc1)c1ccco1 | 96.5 | 99.5% (inactive) | 96.5% (inactive) | 103% (inactive) | 85.3% (inactive) | -10.4% (inactive) | 95.7 | 85.3 | -5.73% (inactive) | -10.5% (inactive)
Cc1cc(C)c(NC(=O)C2CCCN2CCO)c(C)c1 (stereo not given) | 83 | 135% (inactive) | 83% (inactive) | 108% (inactive) | 86.5% (inactive) | -3.78% (inactive) | 90.3 | 86.5 | 0.79% (inactive) | -8.69% (inactive)
CCOC(=O)C1=C(C)NC2=C(C(=O)CC(C)(C)C2)C1c1ccc(N(C)C)cc1 (stereo not given) | 93 | 116% (inactive) | 93% (inactive) | 87% (inactive) | 94.3% (inactive) | -2.37% (inactive) | 96.6 | 94.3 | 1.3% (inactive) | -5.9% (inactive)
CNC(=O)CN(C#N)c1nc(N(C)C)nc(N(C)C)n1 | 104 | 112% (inactive) | 104% (inactive) | 98.5% (inactive) | 92.8% (inactive) | 2.61% (inactive) | 90.2 | 92.8 | -4.93% (inactive) | -6.77% (inactive)
CCOc1ccc(N(CC(=O)NC2CCCC2)S(=O)(=O)c2c(C)[nH]c(=O)[nH]c2=O)cc1 | 87 | 104% (inactive) | 87% (inactive) | 96.4% (inactive) | 101% (inactive) | 17.2% (inactive) | 83.4 | 101 | 0.4% (inactive) | -3.28% (inactive)
Cc1ccccc1NC(=O)C1CC(=O)N(c2ccccc2F)C1 (stereo not given) | 91.5 | 81% (inactive) | 91.5% (inactive) | 102% (inactive) | 100% (inactive) | 18.3% (inactive) | 82.1 | 100 | -8.65% (inactive) | 6.89% (inactive)
O=C(CCC(=O)c1cccs1)NCc1ccccc1 | 102 | 114% (inactive) | 102% (inactive) | 98.2% (inactive) | 97.8% (inactive) | -0.02% (inactive) | 97.8 | 97.8 | -3.64% (inactive) | -2.22% (inactive)

SMILES | viability [1] [%] | Her2 level [2] | viability [3] | viability [4] | viability [5] | differential viability (reversal) ([6]; H69AR cells + 2 uM doxorubicin) | viability [6, 9] [%] | viability [6, 10] [%] | inhibition [7] | inhibition [8]
CC(=O)Nc1ccccc1OCc1nnc(-c2cccs2)o1 | 97 | 93% (inactive) | 97% (inactive) | 82.1% (inactive) | 98.1% (inactive) | 15.9% (inactive) | 82.1 | 98.1 | -2.86% (inactive) | -3.97% (inactive)
Cc1ccccc1N1OC2C(=O)N(c3ccc(F)cc3)C(=O)C2C1c1ccccn1 (stereo not given) | 130 | 116% (inactive) | 130% (inactive) | 115% (inactive) | 91.4% (inactive) | 9.9% (inactive) | 81.5 | 91.4 | -5.58% (inactive) | -2.86% (inactive)
COc1ccc(Oc2c(C)oc3cc(OC(=O)N4CCOCC4)ccc3c2=O)cc1 | 91 | 99% (inactive) | 91% (inactive) | 105% (inactive) | 101% (inactive) | -0.51% (inactive) | 101 | 101 | -5.6% (inactive) | -5.08% (inactive)
O=C(Cc1c(F)cccc1Cl)Nc1ccncc1 | 92 | 91.5% (inactive) | 92% (inactive) | 97.5% (inactive) | 86.4% (inactive) | -5.46% (inactive) | 91.9 | 86.4 | -5.2% (inactive) | -0.48% (inactive)
CCC(C(=O)NC1CCCC1)N(Cc1ccco1)C(=O)Cn1nnc(-c2ccc(C)cc2)n1 (stereo not given) | 97.5 | 97% (inactive) | 97.5% (inactive) | 106% (inactive) | 92.3% (inactive) | -1.87% (inactive) | 94.2 | 92.3 | -3.33% (inactive) | -3.44% (inactive)
Cc1nc2ncnn2c(N2CCC(C(=O)NC3CCCC3)CC2)c1Cc1ccccc1 | 88 | 95% (inactive) | 88% (inactive) | 91.5% (inactive) | 73.6% (inactive) | 37.8% (inactive) | 35.8 | 73.6 | -5.48% (inactive) | -4.76% (inactive)
CC(=O)Nc1c2c(nn1-c1ccc(C)cc1C)CSC2 | 109 | 113% (inactive) | 109% (inactive) | 101% (inactive) | 90.7% (inactive) | -2.51% (inactive) | 93.2 | 90.7 | -1.17% (inactive) | -2.54% (inactive)
O=c1c(F)cn(C2CCCO2)c(=O)n1Cc1c(F)cccc1Cl (stereo not given) | 94.5 | 94% (inactive) | 94.5% (inactive) | 92.8% (inactive) | 91.1% (inactive) | -2.1% (inactive) | 93.2 | 91.1 | -0.13% (inactive) | -8.39% (inactive)
Cn1c(C(=O)N2CCN(C(=O)c3ccco3)CC2)cc2c(=O)n3ccccc3nc21 | 100 | 104% (inactive) | 100% (inactive) | 82.3% (inactive) | 82.6% (inactive) | -0.835% (inactive) | 83.4 | 82.6 | 0.26% (inactive) | -0.98% (inactive)
O=C(Cn1c(=O)[nH]n(-c2ccccc2)c1=O)N1CCCc2ccccc21 | 116 | 96% (inactive) | 116% (inactive) | 82.1% (inactive) | 93.7% (inactive) | 8.74% (inactive) | 85 | 93.7 | -5.73% (inactive) | -4.92% (inactive)
Cc1ccccc1-c1noc(N)c1C#N | 110 | 70.5% (inactive) | 110% (inactive) | 92.3% (inactive) | 90% (inactive) | 1.42% (inactive) | 88.6 | 90 | -5.68% (inactive) | 4% (inactive)
Cc1cc(C)c(C)c(OCC(=O)NCC2CCCO2)c1 (stereo not given) | 85 | 85.5% (inactive) | 85% (inactive) | 102% (inactive) | 100% (inactive) | 8.32% (inactive) | 91.9 | 100 | -3.38% (inactive) | 0.16% (inactive)
OC(CCN1CCOCC1)(c1ccc(Cl)cc1)C1CCCCC1 (stereo not given) | 82.5 | 102% (inactive) | 82.5% (inactive) | 99.6% (inactive) | 82% (inactive) | -3.7% (inactive) | 85.7 | 82 | -0.4% (inactive) | 21.5% (inactive)
O=C1C2C3C=CC(C3)C2C(=O)N1Cc1ccccc1 (stereo not given) | 93.5 | 114% (inactive) | 93.5% (inactive) | 116% (inactive) | 89.6% (inactive) | 9.27% (inactive) | 80.3 | 89.6 | -3.47% (inactive) | 2.95% (inactive)
C=CCn1c(SCC(=O)c2cc(C)n(C(C)COC)c2C)nc2sc(C)c(C)c2c1=O (stereo not given) | 97.5 | 77% (inactive) | 97.5% (inactive) | 68.2% (inactive) | 82.8% (inactive) | 60.8% (active) | 21.9 | 82.8 | -8.77% (inactive) | -4.6% (inactive)
CC1CCCN(C(=O)c2cc(F)c(F)cc2Cl)C1 (stereo not given) | 99 | 95.5% (inactive) | 99% (inactive) | 104% (inactive) | 89.2% (inactive) | -4.92% (inactive) | 94.1 | 89.2 | -4.93% (inactive) | -3.77% (inactive)
